Data as given in paper PMC3149845 (The Journal of neuroscience : the official journal of the …, 2011).

How the values were obtained:
hTas1R2/smTas1R3 = molecular target: T1, hTas1R2/smTas1R3 (Homo sapiens, UniProt Q8TE23); assay: Ca2+ mobilization, mismatched receptor; type: cell-based, human/squirrel monkey; conditions: aspartame 10mM, neotame 1mM, sucralose 2 mM, D-tryptophan 5mM, sucrose 150mM; vs control / wild type human receptor
T1 sequence (Q8TE23 20-839): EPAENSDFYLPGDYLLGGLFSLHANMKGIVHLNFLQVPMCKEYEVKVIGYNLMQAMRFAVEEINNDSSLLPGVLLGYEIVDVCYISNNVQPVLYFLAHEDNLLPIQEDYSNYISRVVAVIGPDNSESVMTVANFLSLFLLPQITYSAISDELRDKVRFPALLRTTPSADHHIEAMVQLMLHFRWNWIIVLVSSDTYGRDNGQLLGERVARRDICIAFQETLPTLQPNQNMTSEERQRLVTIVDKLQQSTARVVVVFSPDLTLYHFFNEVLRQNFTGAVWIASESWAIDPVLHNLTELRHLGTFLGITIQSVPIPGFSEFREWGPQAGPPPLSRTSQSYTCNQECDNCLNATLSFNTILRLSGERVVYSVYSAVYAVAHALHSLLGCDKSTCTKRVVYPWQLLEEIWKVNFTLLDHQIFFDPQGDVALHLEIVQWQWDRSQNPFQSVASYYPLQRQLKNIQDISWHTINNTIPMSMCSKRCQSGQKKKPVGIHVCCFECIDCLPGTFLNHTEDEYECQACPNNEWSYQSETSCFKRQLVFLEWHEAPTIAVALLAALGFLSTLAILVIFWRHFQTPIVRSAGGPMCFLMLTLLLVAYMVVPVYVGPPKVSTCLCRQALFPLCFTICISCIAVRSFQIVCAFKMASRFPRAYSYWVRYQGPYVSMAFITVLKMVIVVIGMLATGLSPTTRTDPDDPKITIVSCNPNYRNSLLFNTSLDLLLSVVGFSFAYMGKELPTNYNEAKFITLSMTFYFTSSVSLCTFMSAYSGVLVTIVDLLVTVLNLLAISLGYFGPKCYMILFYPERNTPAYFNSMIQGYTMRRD
Outline: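 Transfected HEK293E cells (50,000/well; 0.06 μg Tas1R plasmid and 0.06 μg Gα16-gust44 per well) were medium-changed at 20 h, then loaded after 24 h with 3 μM Fluo-4 AM in HBSS/20 mM HEPES for 1 h. Tastant added 30 s into scan; fluorescence (ex 488/em 525 nm) read every 2 s for 150 s. ΔF/F normalized to the hTas1R2/hTas1R3 sucralose response; three independent experiments; unpaired t test.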

smTas1R2/hTas1R3 = molecular target: T2, smTas1R2/hTas1R3 (Saimiri sciureus, UniProt A3QP08); assay: Ca2+ mobilization, mismatched receptor; type: cell-based, human/squirrel monkey; conditions: aspartame 10mM, neotame 1mM, sucralose 2 mM, D-tryptophan 5mM, sucrose 150mM
T2 sequence (A3QP08 20-834): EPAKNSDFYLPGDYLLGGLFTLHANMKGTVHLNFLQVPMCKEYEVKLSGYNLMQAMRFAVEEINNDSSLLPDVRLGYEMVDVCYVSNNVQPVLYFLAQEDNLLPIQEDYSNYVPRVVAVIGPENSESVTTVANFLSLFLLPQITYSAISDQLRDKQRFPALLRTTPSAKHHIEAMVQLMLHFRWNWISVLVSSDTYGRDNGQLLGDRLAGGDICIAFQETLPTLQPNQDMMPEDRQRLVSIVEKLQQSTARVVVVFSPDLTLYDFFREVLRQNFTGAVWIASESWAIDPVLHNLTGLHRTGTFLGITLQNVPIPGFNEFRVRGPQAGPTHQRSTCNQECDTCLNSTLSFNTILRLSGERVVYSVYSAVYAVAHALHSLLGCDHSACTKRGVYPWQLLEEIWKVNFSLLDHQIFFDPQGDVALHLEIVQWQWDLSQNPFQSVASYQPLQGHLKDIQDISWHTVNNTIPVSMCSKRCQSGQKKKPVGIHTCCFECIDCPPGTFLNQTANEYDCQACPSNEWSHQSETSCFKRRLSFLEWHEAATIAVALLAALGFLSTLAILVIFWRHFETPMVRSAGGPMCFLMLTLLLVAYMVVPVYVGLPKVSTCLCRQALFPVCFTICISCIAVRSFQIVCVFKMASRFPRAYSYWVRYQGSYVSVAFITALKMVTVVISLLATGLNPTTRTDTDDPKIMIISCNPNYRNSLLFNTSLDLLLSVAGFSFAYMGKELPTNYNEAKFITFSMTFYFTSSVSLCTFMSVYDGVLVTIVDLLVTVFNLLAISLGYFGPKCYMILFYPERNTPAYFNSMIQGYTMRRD
T2 sequence (Q7RTX0 21-852 partner): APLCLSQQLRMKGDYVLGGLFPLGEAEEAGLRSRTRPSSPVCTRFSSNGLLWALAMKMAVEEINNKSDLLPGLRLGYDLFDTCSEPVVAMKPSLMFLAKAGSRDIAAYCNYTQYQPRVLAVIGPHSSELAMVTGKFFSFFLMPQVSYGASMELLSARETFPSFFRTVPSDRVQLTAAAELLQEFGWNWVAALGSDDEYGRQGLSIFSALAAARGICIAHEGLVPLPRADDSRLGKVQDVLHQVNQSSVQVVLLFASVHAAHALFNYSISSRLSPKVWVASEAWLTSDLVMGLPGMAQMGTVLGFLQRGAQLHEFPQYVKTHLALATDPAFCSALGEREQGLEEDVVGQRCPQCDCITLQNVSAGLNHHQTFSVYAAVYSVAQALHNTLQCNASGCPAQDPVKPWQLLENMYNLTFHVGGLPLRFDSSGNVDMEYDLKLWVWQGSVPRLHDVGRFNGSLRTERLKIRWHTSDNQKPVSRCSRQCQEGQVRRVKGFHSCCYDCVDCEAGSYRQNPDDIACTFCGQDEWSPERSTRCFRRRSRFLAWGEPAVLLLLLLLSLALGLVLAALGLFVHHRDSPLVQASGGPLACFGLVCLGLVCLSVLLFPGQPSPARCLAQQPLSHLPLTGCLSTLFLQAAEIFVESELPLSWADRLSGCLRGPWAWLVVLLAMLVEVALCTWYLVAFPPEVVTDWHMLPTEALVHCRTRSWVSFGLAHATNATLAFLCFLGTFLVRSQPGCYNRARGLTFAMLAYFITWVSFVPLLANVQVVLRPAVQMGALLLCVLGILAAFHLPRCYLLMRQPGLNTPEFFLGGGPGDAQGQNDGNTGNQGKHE
Outline: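 HEK293E cells grown at 37°C in Opti-MEM with 5% FBS and seeded at 50,000/well. Cells co-lipofected with Tas1R plasmids and Gα16-gust44 (0.06 μg each per well); medium changed at 20 h, assayed 24 h later. Cells loaded 1 h with Fluo-4 AM in HEPES-buffered HBSS. Tastant added at 30 s; fluorescence (ex 488/em 525 nm) read every 2 s for 150 s more. ΔF/F normalised to human receptor maximal sucralose response; mean ± SEM, three independent experiments.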

Structure (SMILES)	calcium response to sweetener (hTas1R2/smTas1R3)	calcium response to sweetener (smTas1R2/hTas1R3)
OC[C@H]1O[C@@](CO)(O[C@H]2O[C@H](CO)[C@@H](O)[C@H](O)[C@H]2O)[C@@H](O)[C@@H]1O [sucrose]	reduced responses	remained intact or reduced
N[C@H](Cc1c[nH]c2ccccc12)C(=O)O [D-tryptophan]	reduced responses	remained intact or reduced
